pIC50: −log10 of the molar value.
Assays:
[1] = molecular target: Dual specificity protein kinase CLK1 (Mus musculus) (UniProt P22518); experiment: Inhibition of recombinant mouse CLK1 expressed in bacteria assessed as residual activity at 10 uM using GRSRSRSRSRSR as substrate in presence of [gamma33P]ATP relative to control
[2] = molecular target: Dual specificity protein kinase CLK1 (Mus musculus) (UniProt P22518); experiment: Inhibition of recombinant mouse CLK1 expressed in bacteria assessed as residual activity at 1 uM using GRSRSRSRSRSR as substrate in presence of [gamma33P]ATP relative to control
[3] = molecular target: Dual specificity tyrosine-phosphorylation-regulated kinase 1A (Rattus norvegicus) (UniProt Q63470); experiment: Inhibition of rat DYRK1A kinase domain (1 to 499 residues) expressed in bacteria assessed as residual activity at 10 uM using KKISGRLSPIMTEQ as substrate in presence of [gamma33P]ATP relative to control
[4] = molecular target: Dual specificity tyrosine-phosphorylation-regulated kinase 1A (Rattus norvegicus) (UniProt Q63470); experiment: Inhibition of rat DYRK1A kinase domain (1 to 499 residues) expressed in bacteria assessed as residual activity at 1 uM using KKISGRLSPIMTEQ as substrate in presence of [gamma33P]ATP relative to control
[5] = molecular target: T1, Cyclin-dependent kinase 5/CDK5 activator 1 (Homo sapiens) (UniProt Q00535+Q15078); experiment: Inhibition of recombinant human CDK5/p25 expressed in bacteria assessed as residual activity at 10 uM using histone H1 as substrate in presence of [gamma33P]ATP relative to control
Procedure, shortened: (§1)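 Recombinant human CDK5/p25 expressed in bacteria was used with histone H1 as substrate in a ³³P radioassay. Residual activity (%) was measured at 10 µM and 1 µM compound, in triplicate.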

[6] = molecular target: T1, Cyclin-dependent kinase 5/CDK5 activator 1 (Homo sapiens); experiment: Inhibition of recombinant human CDK5/p25 expressed in bacteria assessed as residual activity at 1 uM using histone H1 as substrate in presence of [gamma33P]ATP relative to control; procedure, shortened: as §1
[7] = molecular target: T2, Glycogen synthase kinase-3 (Sus scrofa) (UniProt B2LUN4+I6LNT8); experiment: Inhibition of porcine brain GSK3alpha/beta assessed as residual activity at 10 uM using YRRAAVPPSPSLSRHSSPHQSpEDEEE as substrate in presence of [gamma33P]ATP relative to control
Procedure, shortened: (§2)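 Radiometric kinase assay (method A, ³³P). GSK-3α/β affinity-purified from porcine brain (Sus scrofa domesticus). Inhibitors tested at 10 µM and 1 µM. Result reported as % residual kinase activity. Assays run in triplicate.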

[8] = molecular target: T2, Glycogen synthase kinase-3 (Sus scrofa); experiment: Inhibition of porcine brain GSK3alpha/beta assessed as residual activity at 1 uM using YRRAAVPPSPSLSRHSSPHQSpEDEEE as substrate in presence of [gamma33P]ATP relative to control; procedure, shortened: as §2
Sus scrofa [9] = species on record: Sus scrofa; experiment: Inhibition of porcine brain CK1delta/epsilon assessed as residual activity at 10 uM using RRKHAAIGSpAYSITA as substrate in presence of [gamma33P]ATP relative to control
Sus scrofa [10] = species on record: Sus scrofa; experiment: Inhibition of porcine brain CK1delta/epsilon assessed as residual activity at 1 uM using RRKHAAIGSpAYSITA as substrate in presence of [gamma33P]ATP relative to control
[11] = molecular target: Dual specificity protein kinase CLK1 (Mus musculus, UniProt P22518); experiment: Inhibition of recombinant mouse CLK1 expressed in bacteria using GRSRSRSRSRSR as substrate in presence of [gamma33P]ATP
[12] = molecular target: T3, Dual specificity protein kinase CLK1 (Homo sapiens, UniProt P49759); experiment: Inhibition of recombinant human N-terminal GST-tagged CLK1 (129 to end residues) expressed in baculovirus infected Sf9 insect cells assessed as residual activity at 10 uM using MBP as substrate measured after 60 mins by ADP-Glo luminescence assay relative to control
Target sequence in this assay (P49759 whole entry, looked up): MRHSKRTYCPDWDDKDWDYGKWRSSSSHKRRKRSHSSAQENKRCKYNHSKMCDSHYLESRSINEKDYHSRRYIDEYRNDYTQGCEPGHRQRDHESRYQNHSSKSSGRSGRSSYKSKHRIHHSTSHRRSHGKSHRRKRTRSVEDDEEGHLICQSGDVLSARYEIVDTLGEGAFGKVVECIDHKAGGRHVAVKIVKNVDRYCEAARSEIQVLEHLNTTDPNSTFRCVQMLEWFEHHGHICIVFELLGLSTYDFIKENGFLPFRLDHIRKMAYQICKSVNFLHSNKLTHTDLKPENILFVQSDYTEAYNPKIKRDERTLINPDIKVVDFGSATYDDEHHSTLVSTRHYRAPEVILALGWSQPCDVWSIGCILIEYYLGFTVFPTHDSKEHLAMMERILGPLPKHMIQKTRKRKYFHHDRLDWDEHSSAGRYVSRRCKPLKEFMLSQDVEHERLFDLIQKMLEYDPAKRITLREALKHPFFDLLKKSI

[13] = molecular target: T3, Dual specificity protein kinase CLK1; experiment: Inhibition of recombinant human N-terminal GST-tagged CLK1 (129 to end residues) expressed in baculovirus infected Sf9 insect cells assessed as residual activity at 1 uM using MBP as substrate measured after 60 mins by ADP-Glo luminescence assay relative to control
Target sequence in this assay (P49759 whole entry, looked up): as above

[14] = molecular target: T3, Dual specificity protein kinase CLK1; experiment: Inhibition of recombinant human N-terminal GST-tagged CLK1 (129 to end residues) expressed in baculovirus infected Sf9 insect cells sing MBP as substrate measured after 60 mins by ADP-Glo luminescence assay
Target sequence in this assay (P49759 whole entry): as the sequence (P49759 whole entry, looked up) above

[15] = molecular target: Dual specificity tyrosine-phosphorylation-regulated kinase 1A (Rattus norvegicus) (UniProt Q63470); experiment: Inhibition of recombinant full-length rat N-terminal GST-tagged DYRK1A was expressed in Escherichia coli assessed as residual activity at 10 uM using DYRKtide as substrate measured after 60 mins by ADP-Glo luminescence assay relative to control
[16] = molecular target: Dual specificity tyrosine-phosphorylation-regulated kinase 1A (Rattus norvegicus) (UniProt Q63470); experiment: Inhibition of recombinant full-length rat N-terminal GST-tagged DYRK1A was expressed in Escherichia coli assessed as residual activity at 1 uM using DYRKtide as substrate measured after 60 mins by ADP-Glo luminescence assay relative to control
[17] = molecular target: Dual specificity tyrosine-phosphorylation-regulated kinase 1A (Rattus norvegicus, UniProt Q63470); experiment: Inhibition of recombinant full-length rat N-terminal GST-tagged DYRK1A was expressed in Escherichia coli using DYRKtide as substrate measured after 60 mins by ADP-Glo luminescence assay
[18] = molecular target: T4, Casein kinase I (Homo sapiens) (UniProt Q9HCP0+P78368+P48730+P49674+P48729); experiment: Inhibition of CK1 (unknown origin) assessed as residual activity at 1 uM relative to control
[19] = molecular target: T5, Glycogen synthase kinase-3 (Homo sapiens) (UniProt P49840+P49841); experiment: Inhibition of GSK3 (unknown origin) assessed as residual activity at 1 uM relative to control
[20] = molecular target: T4, Casein kinase I (Homo sapiens); experiment: Inhibition of CK1 (unknown origin) assessed as residual activity at 10 uM relative to control
[21] = molecular target: T5, Glycogen synthase kinase-3 (Homo sapiens); experiment: Inhibition of GSK3 (unknown origin) assessed as residual activity at 10 uM relative to control
[22] = molecular target: T1, Cyclin-dependent kinase 5/CDK5 activator 1 (Homo sapiens); experiment: Inhibition of recombinant human full-length N-terminal GST-tagged CDK5/p25 expressed in baculovirus infected Sf9 insect cells assessed as residual activity at 1 uM using histone H1 as substrate measured after 10 mins relative to control
[23] = molecular target: T1, Cyclin-dependent kinase 5/CDK5 activator 1 (Homo sapiens); experiment: Inhibition of recombinant human full-length N-terminal GST-tagged CDK5/p25 expressed in baculovirus infected Sf9 insect cells assessed as residual activity at 10 uM using histone H1 as substrate measured after 10 mins relative to control

Sequence of Dual specificity protein kinase CLK1 (Mus musculus) (P22518 whole entry, looked up, the tested form may be a part): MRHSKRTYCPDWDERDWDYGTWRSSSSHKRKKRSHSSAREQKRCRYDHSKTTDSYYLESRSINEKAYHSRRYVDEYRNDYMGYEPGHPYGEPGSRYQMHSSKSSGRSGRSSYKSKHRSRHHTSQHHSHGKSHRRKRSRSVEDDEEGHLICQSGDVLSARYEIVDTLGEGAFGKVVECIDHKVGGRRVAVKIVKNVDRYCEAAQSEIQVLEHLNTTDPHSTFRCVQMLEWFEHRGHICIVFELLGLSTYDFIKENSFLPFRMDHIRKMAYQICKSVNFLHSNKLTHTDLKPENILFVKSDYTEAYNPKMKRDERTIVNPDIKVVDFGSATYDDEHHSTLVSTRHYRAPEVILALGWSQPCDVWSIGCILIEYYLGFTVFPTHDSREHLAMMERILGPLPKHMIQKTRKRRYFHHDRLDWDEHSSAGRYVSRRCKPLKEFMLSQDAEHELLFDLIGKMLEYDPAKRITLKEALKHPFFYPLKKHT
T1 sequence (Q00535 whole entry): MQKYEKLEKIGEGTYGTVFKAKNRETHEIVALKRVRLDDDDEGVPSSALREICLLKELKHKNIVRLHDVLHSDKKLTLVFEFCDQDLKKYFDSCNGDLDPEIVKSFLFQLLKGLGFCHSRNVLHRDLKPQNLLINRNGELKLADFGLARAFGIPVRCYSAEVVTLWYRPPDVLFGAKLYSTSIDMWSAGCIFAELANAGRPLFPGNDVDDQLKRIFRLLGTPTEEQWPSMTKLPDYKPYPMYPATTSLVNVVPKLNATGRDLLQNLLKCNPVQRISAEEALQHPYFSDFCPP
T1 sequence (Q15078 99-307 partner limits assumed): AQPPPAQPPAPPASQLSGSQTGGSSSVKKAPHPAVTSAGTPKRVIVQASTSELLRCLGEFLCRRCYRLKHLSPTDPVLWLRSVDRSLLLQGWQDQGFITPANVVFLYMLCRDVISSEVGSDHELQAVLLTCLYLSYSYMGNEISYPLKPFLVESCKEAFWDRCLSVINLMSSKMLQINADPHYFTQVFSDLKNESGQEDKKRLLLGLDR
T5 sequence (P49840 whole entry, looked up): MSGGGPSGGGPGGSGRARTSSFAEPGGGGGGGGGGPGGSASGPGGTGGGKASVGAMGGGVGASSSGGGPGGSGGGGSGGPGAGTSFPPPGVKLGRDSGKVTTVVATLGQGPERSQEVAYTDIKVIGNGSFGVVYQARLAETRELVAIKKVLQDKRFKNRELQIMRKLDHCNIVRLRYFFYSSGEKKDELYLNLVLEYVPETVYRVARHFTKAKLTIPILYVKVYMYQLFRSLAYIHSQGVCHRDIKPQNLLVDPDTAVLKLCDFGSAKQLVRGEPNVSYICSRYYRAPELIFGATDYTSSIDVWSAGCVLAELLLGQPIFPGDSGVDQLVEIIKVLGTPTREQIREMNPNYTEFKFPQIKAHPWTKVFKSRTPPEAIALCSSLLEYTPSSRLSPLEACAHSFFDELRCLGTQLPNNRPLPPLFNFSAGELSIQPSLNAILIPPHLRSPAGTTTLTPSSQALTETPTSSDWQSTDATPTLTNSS
T5 sequence (P49841 whole entry, looked up): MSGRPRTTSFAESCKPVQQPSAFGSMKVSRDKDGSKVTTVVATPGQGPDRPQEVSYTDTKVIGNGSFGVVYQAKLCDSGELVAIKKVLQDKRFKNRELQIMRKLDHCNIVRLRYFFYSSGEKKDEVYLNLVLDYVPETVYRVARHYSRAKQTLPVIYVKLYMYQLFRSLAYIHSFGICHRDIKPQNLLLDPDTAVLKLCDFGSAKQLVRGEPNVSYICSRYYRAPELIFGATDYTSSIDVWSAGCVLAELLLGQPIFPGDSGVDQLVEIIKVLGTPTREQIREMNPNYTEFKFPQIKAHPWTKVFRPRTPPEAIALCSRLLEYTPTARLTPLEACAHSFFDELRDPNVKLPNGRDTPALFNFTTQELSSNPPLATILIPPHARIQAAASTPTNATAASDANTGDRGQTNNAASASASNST
Sequence of Dual specificity protein kinase CLK1 (Mus musculus, UniProt P22518) (P22518 whole entry): as the sequence (P22518 whole entry, looked up, the tested form may be a part) above

Compound	Activity [1] [%]	Activity [2] [%]	Activity [3] [%]	Activity [4] [%]	Activity [5] [%]	Activity [6] [%]	Activity [7] [%]	Activity [8] [%]	Activity (Sus scrofa [9]) [%]	Activity (Sus scrofa [10]) [%]	also measured
CC(C)N(/C=N/c1ncc2cc3cnccc3c([N+](=O)[O-])c2n1)C(C)C	1	53	46	95	45	100	15	73	60	96	–
Nc1ncc2cc3cnccc3c([N+](=O)[O-])c2n1	2	6	5	36	56	88	25	74	9	41	–
CN(C)/C=N/c1ncc2cc3cnccc3c([N+](=O)[O-])c2n1	3	33	31	100	59	94	30	86	53	100	–
CN(C)CNc1ncc2cc3cnccc3c([N+](=O)[O-])c2n1	6	13	4	39	41	99	15	73	38	100	pIC50 [11]: 7.06
CC(C)N(CNc1ncc2cc3cnccc3c([N+](=O)[O-])c2n1)C(C)C	5	44	46	69	61	99	1	53	38	74	–
Nc1ncc2ccc3ccncc3c2n1	–	–	–	–	–	–	–	–	–	–	Activity [12]: 9%; Activity [13]: 48%; pIC50 [14]: 5.83; Activity [15]: 25%; Activity [16]: 71%; pIC50 [17]: 5.66; Activity [18]: 64%; Activity [19]: 98%; Activity [20]: 22%; Activity [21]: 75%; Activity [22]: 100%; Activity [23]: 63%
